Test results published in ChEMBL document CHEMBL3124841, “Discovery of vinyl sulfones as a novel class of neuroprotective agents toward Parkinson's disease therapy” (J Med Chem, 2014).
Calls of active or inactive are those of the source. No cut-off for these calls is given here.

Tests used:
[1] = test system: Mus musculus; test: Effect on DAergic neurons in C57Bl/6 mouse SN at 10 mg/kg/day, po for 3 days by immunohistochemistry; type: ADME, organism-based; design: route oral; conditions: in vivo, 72 h
Method in brief: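 Male C57Bl/6 mice (23−25 g, n = 10/group) dosed orally at 10 mg/kg/day for 3 days, vehicle N-methyl-2-pyrrolidone and 20% Tween 80 in saline. MPTP 4 × 20 mg/kg ip 2 h apart, starting 24 h after first oral dose. Perfusion-fixed 7 days after first MPTP; TH immunostaining, nigral cells counted and striatal fibers densitometered on five sections each, 80 μm apart. Expressed as % vehicle control ± SEM.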

[2] = molecular target: T1, Nuclear factor erythroid 2-related factor 2 (Mus musculus) (UniProt Q60795); test: Induction of Nrf2-dependent HO1 protein expression in mouse CATH.a cells at 1 to 10 uM after 24 hrs by western blot analysis relative to control; type: cell-based
T1 sequence (whole entry): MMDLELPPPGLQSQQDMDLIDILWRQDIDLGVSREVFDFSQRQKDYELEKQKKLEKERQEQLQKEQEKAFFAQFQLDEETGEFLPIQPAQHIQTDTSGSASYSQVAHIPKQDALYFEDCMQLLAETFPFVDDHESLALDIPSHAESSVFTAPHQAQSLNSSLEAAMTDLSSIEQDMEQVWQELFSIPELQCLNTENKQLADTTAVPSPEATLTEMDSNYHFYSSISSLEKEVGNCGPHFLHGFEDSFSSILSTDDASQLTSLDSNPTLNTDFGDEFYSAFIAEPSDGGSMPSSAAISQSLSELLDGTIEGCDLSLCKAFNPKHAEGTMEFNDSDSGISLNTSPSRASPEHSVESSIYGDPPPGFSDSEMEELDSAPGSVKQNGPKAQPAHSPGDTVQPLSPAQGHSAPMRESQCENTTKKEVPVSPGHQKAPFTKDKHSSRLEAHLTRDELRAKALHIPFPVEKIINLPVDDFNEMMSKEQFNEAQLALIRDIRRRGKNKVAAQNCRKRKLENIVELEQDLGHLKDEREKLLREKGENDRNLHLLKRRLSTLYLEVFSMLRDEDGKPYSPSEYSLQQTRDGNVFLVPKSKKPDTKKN
Method in brief: (§1)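 Cells (CATH.a) exposed to graded concentrations for 24 h, lysed in RIPA buffer with protease inhibitors. Equal protein separated on 10% SDS gel, blotted; primary antibodies overnight at 4 °C, HRP secondary, chemiluminescence. Densitometry normalized to β-actin. At least duplicate cultures, fold of untreated control ± SEM.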

[3] = test system: Mus musculus; test: Inhibition of motor deficits in MPTP-induced C57Bl/6 mouse parkinson's disease model assessed as improvement in postural balance at 10 mg/kg/day, po for 3 days administered first dose at 24 hrs prior to first injection of 4X 20 mg/kg, ip MPTP challenge measured 6 days after last MPTP injection by hind-limb test; type: functional, organism-based
Method in brief: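 C57Bl/6 males (n = 10/group), 10 mg/kg/day po for 3 days in N-methyl-2-pyrrolidone/20% Tween 80 saline. MPTP 4 × 20 mg/kg ip at 2 h intervals, begun 24 h after first dose. Six days after last MPTP injection, mice suspended by tail and hindlimb position scored 0−4. Mean ± SEM.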

[4] = molecular target: T1, Nuclear factor erythroid 2-related factor 2 (Mus musculus); test: Induction of Nrf2-dependent GCLC gene expression in mouse CATH.a cells at 0.1 uM after 6 hrs by RT-PCR analysis; type: cell-based
Method in brief: (§2)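 CATH.a cells grown in RPMI 1640 with 8% horse serum and 4% FBS, exposed to graded concentrations for 6 h. mRNA analysed by RT-PCR with gene-specific primers, products run on 1% agarose gel, band densitometry normalized to GAPDH. At least duplicate cultures; fold induction versus untreated control ± SEM.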

[5] = species: Mus musculus; test: Neuroprotection against BH4-induced mouse CATH.a cell death assessed as cell viability at 0.1 uM treated for 20 hrs prior to BH4 challenge for 24 hrs by ATP assay; type: functional
Method in brief: (§3)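 CATH.a cells (2.4 × 10⁴/well) pretreated with graded concentrations for 20 h, then challenged with 200 μM BH4 for a further 24 h. Viability as cellular ATP by CellTiter-Glo luminescence. At least duplicate cultures, percent of untreated control ± SEM, compared with BH4-treated cells.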

[6] = molecular target: T1, Nuclear factor erythroid 2-related factor 2 (Mus musculus); test: Induction of Nrf2-dependent GCLC protein expression in mouse CATH.a cells after 24 hrs by western blot analysis; type: cell-based; method in brief: as §1
[7] = molecular target: T1, Nuclear factor erythroid 2-related factor 2 (Mus musculus); test: Induction of Nrf2-dependent GCLM gene expression in mouse CATH.a cells at 0.1 uM after 6 hrs by RT-PCR analysis; type: cell-based; method in brief: as §2
[8] = molecular target: T1, Nuclear factor erythroid 2-related factor 2 (Mus musculus); test: Induction of Nrf2-dependent HO1 protein level in mouse BV-2 cells at 20 uM after 24 hrs by sandwich ELISA relative to control; type: cell-based
Method in brief: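 Murine BV-2 microglia in DMEM/10% FBS, 2.0 × 10⁴ cells per well, treated at 20 μM for 24 h in triplicate. Lysates in NP-40 Tris buffer (pH 8.0) diluted tenfold; HO-1 measured by sandwich ELISA with HRP-streptavidin and Amplex Red fluorescence (ex 530/em 590 nm). Expressed as % of 0.04% DMSO vehicle control ± SEM; sulforaphane 5 μM as reference.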

[9] = test system: Mus musculus; test: Inhibition of motor deficits in MPTP-induced C57Bl/6 mouse parkinson's disease model assessed as time taken to climb down at 10 mg/kg/day, po for 3 days administered first dose at 24 hrs prior to first injection of 4X 20 mg/kg, ip MPTP challenge by vertical grid test (reference value: 22.4 +/-3.9 s); type: functional
[10] = molecular target: T1, Nuclear factor erythroid 2-related factor 2 (Mus musculus); test: Induction of Nrf2-dependent NQO1 gene expression in mouse CATH.a cells at 0.1 uM after 6 hrs by RT-PCR analysis; type: cell-based; method in brief: as §2
[11] = species: Mus musculus; test: Neuroprotection against BH4-induced mouse CATH.a cell death assessed as cell viability at 0.1 uM treated for 20 hrs prior to BH4 challenge for 24 hrs by LDH activity assay; type: functional
Method in brief: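 CATH.a cells at 2.4 × 10⁴/well given graded concentrations for 20 h, then 200 μM BH4 for an additional 24 h. Medium LDH activity from NADH oxidation with pyruvate, pH 7.4, read at 340 nm over 5 min. At least duplicate cultures, % untreated control ± SEM, compared against BH4-treated group.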

[12] = molecular target: T1, Nuclear factor erythroid 2-related factor 2 (Mus musculus); test: Induction of Nrf2-dependent GCLM protein expression in mouse CATH.a cells after 24 hrs by western blot analysis; type: cell-based; method in brief: as §1
[13] = molecular target: T1, Nuclear factor erythroid 2-related factor 2 (Mus musculus); test: Induction of Nrf2-dependent NQO1 gene expression in mouse CATH.a cells after 6 hrs by RT-PCR analysis; type: cell-based; method in brief: as §2
[14] = molecular target: T1, Nuclear factor erythroid 2-related factor 2 (Mus musculus); test: Induction of Nrf2 nuclear translocation in mouse CATH.a cells after 3 hrs by western blot analysis; type: cell-based
Method in brief: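 Mouse DAergic CATH.a cells treated at various concentrations for 3 h. Nuclei isolated by hypotonic HEPES buffer/NP-40 lysis, then nuclear proteins extracted in 400 mM NaCl HEPES buffer. Nrf2 Western blot with lamin B as nuclear marker, chemiluminescent detection, densitometry. At least duplicate cultures, expressed as fold induction over untreated control ± SEM.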

[15] = species: Mus musculus; test: Neuroprotection against BH4-induced mouse CATH.a cell death assessed as cell viability at >0.1 uM treated for 20 hrs prior to BH4 challenge for 24 hrs by ATP assay; type: functional; method in brief: as §3
[16] = molecular target: T1, Nuclear factor erythroid 2-related factor 2 (Mus musculus); test: Induction of Nrf2-dependent NQO1 gene expression in mouse CATH.a cells at 10 uM after 6 hrs by RT-PCR analysis relative to control; type: cell-based; method in brief: as §2
[17] = molecular target: T1, Nuclear factor erythroid 2-related factor 2 (Mus musculus); test: Induction of Nrf2-dependent GCLC gene expression in mouse CATH.a cells at 2 uM after 6 hrs by RT-PCR analysis relative to control; type: cell-based; method in brief: as §2

fold change (FC) [2]: 3
Activity [4]: inactive
Activity [6]: Dose-dependent effect
Activity [7]: inactive
fold change (FC) [8]: 3.8
Activity [10]: inactive
Activity [12]: Dose-dependent effect
Activity [13]: Dose-dependent effect
Activity [14]: Dose-dependent effect
fold change (FC) [16]: 5.67
fold change (FC) [17]: 1.41
Structure (SMILES): COc1ccccc1S(=O)(=O)/C=C/c1ccccc1Cl
Activity [1]: Non-toxic
inhibition [3]: Active
Activity [5]: Active
Time [9]: 6.3 s
Activity [11]: Active
Activity [15]: Active
